Data reported in ChEMBL document CHEMBL1149899 (J Med Chem, 2008).
In brackets after ≈: the same amount, converted by molar mass.

Tests used:
[1] = Inhibition of ATPase activity of yeast Hsp90; design: species or system Saccharomyces cerevisiae
[2] = Binding affinity to yeast Hsp90 by isothermal titration calorimetry; design: species or system Saccharomyces cerevisiae
[3] = Antitumor activity against human RXF 393NL cells; format: functional, cell-based
How it was run: (§1)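 Panel of 38 human solid-tumour cell lines, each tested in a monolayer proliferation assay. Growth inhibition was expressed as IC50 and IC70 values. Testing was run at Oncotest.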

[4] = Antitumor activity against human LXF 629L cells; format: functional, cell-based; how it was run: as §1
CWR22R = assay: Antitumor activity against human PRXF 22RV1 cells; format: functional, cell-based; how it was run: as §1
SW-620 = assay: Antitumor activity against human CXF SW620 cells; format: functional, cell-based; how it was run: as §1
[5] = Antitumor activity against human PRXF LNCAP cells; format: functional, cell-based; how it was run: as §1
[6] = Antitumor activity against human MEXF 276L cells; format: functional, cell-based; details: MEXF276L; how it was run: as §1
[7] = Antitumor activity against human RXF 944L cells; format: functional, cell-based; how it was run: as §1
Mus musculus = assay: Toxicity in human DU145 cells xenografted mouse assessed as loss of body weight at 10 mg/kg, ip on day 3; format: organism-based, DU-145; design: dose 10 mg/kg, route intraperitoneal; details: in vivo
[8] = Antitumor activity against human MEXF 394NL cells; format: functional, cell-based; how it was run: as §1
[9] = Antitumor activity against human HNXF 536L cells; format: functional, cell-based; how it was run: as §1
[10] = Antitumor activity against human PAXF PANC1 cells; format: functional, cell-based; details: PANC-1; how it was run: as §1
[11] = Antitumor activity against human MAXF 401NL cells; format: functional, cell-based; how it was run: as §1
[12] = Antitumor activity against human LXF 529L cells; format: functional, cell-based; how it was run: as §1
[13] = Antitumor activity against human LXF H640 cells; format: functional, cell-based; how it was run: as §1
DU-145 [14] = assay: Antitumor activity against human DU145 tumor xenografted mouse assessed delay for tumor quadrupling time at 10 mg/kg, ip; format: functional; details: route intraperitoneal
[15] = Antitumor activity against human BXF 1218L cells; format: functional, cell-based; how it was run: as §1
[16] = Antitumor activity against human MEXF 514L cells; format: functional, cell-based; how it was run: as §1
SF-268 = assay: Antitumor activity against human CNXF SF268 cells; format: functional, cell-based; how it was run: as §1
[17] = Antitumor activity against human PXF 1752L cells; format: functional, cell-based; how it was run: as §1
[18] = Antitumor activity against human RXF 1781L cells; format: functional, cell-based; how it was run: as §1
UO-31 = assay: Antitumor activity against human RXF UO31 cells; format: functional, cell-based; how it was run: as §1
[19] = Antitumor activity against human OVXF 899L cells; format: functional, cell-based; how it was run: as §1
DU-145 [20] = assay: Degradation of ErbB2 in human DU145 cell lysate by Western blot; format: functional, cell-based
How it was run: (§2)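 DU145 prostate cancer cells were exposed to 1 or 10 µM, with time points including 48 and 96 h. Cell lysates were probed by Western blot for ErbB2, cRaf1, Hsp90 and Hsp70.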

[21] = Antitumor activity against human CXF HCT116 cells; format: functional, cell-based; details: HCT-116; how it was run: as §1
[22] = Antitumor activity against human […] 1138L cells; format: functional, cell-based; how it was run: as §1
[23] = Antitumor activity against human LXF 1121L cells; format: functional, cell-based; how it was run: as §1
[24] = Antitumor activity against human LXF 526L cells; format: functional, cell-based; how it was run: as §1
[25] = Antitumor activity against human CNXF 498NL cells; format: functional, cell-based; how it was run: as §1
DU-145 [26] = assay: Degradation of cRaf1 in human DU145 cell lysate by Western blot; format: functional, cell-based; how it was run: as §2
[27] = Antitumor activity against human PAXF 165L cells; format: functional, cell-based; how it was run: as §1
DU-145 [28] = assay: Antitumor activity against human PRXF DU145 cells; format: functional, cell-based; how it was run: as §1
[29] = Antitumor activity against human MEXF 462NL cells; format: functional, cell-based; how it was run: as §1
DU-145 [30] = assay: Antitumor activity against human DU145 tumor xenografted mouse at 10 mg/kg, ip measured on day 31; format: functional; details: route intraperitoneal
[31] = Antitumor activity against human MEXF 520L cells; format: functional, cell-based; how it was run: as §1
MCF7 = assay: Antitumor activity against human MAXF MCF7 cells; format: functional, cell-based; how it was run: as §1
[32] = Antitumor activity against human LXF 289L cells; format: functional, cell-based; how it was run: as §1
OVCAR-3 = assay: Antitumor activity against human OVCAR-3 cells; format: functional, cell-based; how it was run: as §1
[33] = Antitumor activity against human PRXF PC3M cells; format: functional, cell-based; details: PC-3M; how it was run: as §1
[34] = Antitumor activity against human BXF T24 cells; format: functional, cell-based; details: T-24; how it was run: as §1
[35] = Antitumor activity against human CXF HT29 cells; format: functional, cell-based; details: HT-29; how it was run: as §1
[36] = Antitumor activity against human GXF 251L cells; format: functional, cell-based; how it was run: as §1
DU-145 [37] = assay: Antitumor activity against human DU145 tumor xenografted mouse assessed delay for tumor doubling time at 10 mg/kg, ip; format: functional; details: route intraperitoneal
[38] = Antitumor activity against human OVXF 1619L cells; format: functional, cell-based; how it was run: as §1
[39] = Antitumor activity against human RXF 486L cells; format: functional, cell-based; how it was run: as §1

## COC1=C2C[C@@H](C)C[C@H](OC)[C@H](O)[C@@H](C)/C=C(\C)[C@H](OC(N)=O)[C@@H](OC)/C=C\C=C(/C)C(=O)NC(=CC1=O)C2=O [GELDANAMYCIN]
[1]
  IC50: 7 µM
[2]
  Kd: 1.2 µM

## CO[C@H]1[C@@H](OC)C[C@H](C)[C@@H](OC)C2=CC(=O)C=C(NC(=O)/C(C)=C/C=C\[C@H](C)[C@@H](OC(N)=O)/C(C)=C/[C@@H]1C)C2=O [MACBECIN]
[3]
  IC50: 0.297 mg/L (≈ 0.532 µM)
  IC70: 5.18 mg/L (≈ 9.27 µM)
  IC90: 57.8 mg/L (≈ 103 µM)
[4]
  IC50: 0.005 mg/L (≈ 0.00895 µM)
  IC70: 30.6 mg/L (≈ 54.8 µM)
  IC90: 114 mg/L (≈ 204 µM)
CWR22R
  IC50: 0.189 mg/L (≈ 0.338 µM)
  IC70: 1.86 mg/L (≈ 3.33 µM)
  IC90: 31.6 mg/L (≈ 56.6 µM)
SW-620
  IC50: < 0.01 mg/L
  IC70: < 0.01 mg/L
  IC90: 7.36 mg/L (≈ 13.2 µM)
[5]
  IC50: 0.008 mg/L (≈ 0.0143 µM)
  IC70: 14.2 mg/L (≈ 25.5 µM)
  IC90: > 100 mg/L
[6]
  IC50: 13.9 mg/L (≈ 24.9 µM)
  IC70: 51.8 mg/L (≈ 92.7 µM)
  IC90: 193 mg/L (≈ 346 µM)
[7]
  IC90: 10 mg/L (≈ 17.9 µM)
Mus musculus
  Activity: 5.3%
[8]
  IC50: < 0.01 mg/L
  IC70: < 0.01 mg/L
  IC90: 31.6 mg/L (≈ 56.6 µM)
[9]
  IC50: 1.61 mg/L (≈ 2.89 µM)
  IC70: 4.22 mg/L (≈ 7.55 µM)
  IC90: 11 mg/L (≈ 19.7 µM)
[10]
  IC50: 0.577 mg/L (≈ 1.03 µM)
  IC70: 3.59 mg/L (≈ 6.43 µM)
  IC90: 139 mg/L (≈ 249 µM)
[11]
  IC50: < 0.01 mg/L
  IC70: < 0.01 mg/L
  IC90: < 100 mg/L
[12]
  IC50: 8.19 mg/L (≈ 14.7 µM)
  IC70: 25.6 mg/L (≈ 45.9 µM)
  IC90: 73 mg/L (≈ 131 µM)
[13]
  IC50: 2.11 mg/L (≈ 3.78 µM)
  IC70: 7.33 mg/L (≈ 13.1 µM)
  IC90: 61.6 mg/L (≈ 110 µM)
DU-145 [14]
  Time: 20.4 days
[15]
  IC50: < 0.01 mg/L
  IC70: < 0.01 mg/L
  IC90: 37.3 mg/L (≈ 66.7 µM)
[16]
  IC50: 7.8 mg/L (≈ 14 µM)
  IC70: 25.7 mg/L (≈ 46 µM)
  IC90: 83.8 mg/L (≈ 150 µM)
[1]
  IC50: 2 µM
SF-268
  IC50: 0.527 mg/L (≈ 0.943 µM)
  IC70: 1.97 mg/L (≈ 3.52 µM)
  IC90: 7.63 mg/L (≈ 13.7 µM)
[17]
  IC50: 16.6 mg/L (≈ 29.7 µM)
  IC70: 41.7 mg/L (≈ 74.6 µM)
  IC90: 105 mg/L (≈ 187 µM)
[18]
  IC50: 4.33 mg/L (≈ 7.75 µM)
  IC70: 25.9 mg/L (≈ 46.4 µM)
  IC90: 127 mg/L (≈ 227 µM)
UO-31
  IC50: 2.4 mg/L (≈ 4.3 µM)
  IC70: 4.99 mg/L (≈ 8.94 µM)
  IC90: 100 mg/L (≈ 179 µM)
[19]
  IC50: 16.2 mg/L (≈ 29 µM)
  IC70: 47.2 mg/L (≈ 84.6 µM)
  IC90: 138 mg/L (≈ 247 µM)
DU-145 [20]
  Activity: Dose-dependent effect
[21]
  IC50: 0.923 mg/L (≈ 1.65 µM)
  IC70: 6.06 mg/L (≈ 10.8 µM)
  IC90: 51.8 mg/L (≈ 92.7 µM)
[22]
  IC50: 3.35 mg/L (≈ 5.99 µM)
  IC70: 11.1 mg/L (≈ 19.9 µM)
  IC90: 90.1 mg/L (≈ 161 µM)
[23]
  IC50: 0.048 mg/L (≈ 0.0859 µM)
  IC70: 1 mg/L (≈ 1.79 µM)
  IC90: 60 mg/L (≈ 107 µM)
[24]
  IC50: 6.45 mg/L (≈ 11.5 µM)
  IC70: 41.2 mg/L (≈ 73.8 µM)
  IC90: 242 mg/L (≈ 434 µM)
[25]
  IC50: < 0.01 mg/L
  IC70: 0.857 mg/L (≈ 1.53 µM)
  IC90: 27.8 mg/L (≈ 49.8 µM)
DU-145 [26]
  Activity: Dose-dependent effect
[27]
  IC50: 4.16 mg/L (≈ 7.44 µM)
  IC70: 19.3 mg/L (≈ 34.6 µM)
  IC90: > 100 mg/L
DU-145 [28]
  IC50: < 0.01 mg/L
  IC70: < 0.01 mg/L
  IC90: 2.37 mg/L (≈ 4.24 µM)
[29]
  IC50: 0.456 mg/L (≈ 0.816 µM)
  IC70: 1.97 mg/L (≈ 3.52 µM)
  IC90: 41.2 mg/L (≈ 73.8 µM)
DU-145 [30]
  T/C: 32.2%
[31]
  IC50: 9.34 mg/L (≈ 16.7 µM)
  IC70: 26.4 mg/L (≈ 47.3 µM)
  IC90: 73.6 mg/L (≈ 132 µM)
MCF7
  IC50: 0.158 mg/L (≈ 0.283 µM)
  IC70: 3.32 mg/L (≈ 5.95 µM)
  IC90: 79.4 mg/L (≈ 142 µM)
[32]
  IC50: 27.7 mg/L (≈ 49.6 µM)
  IC70: 59 mg/L (≈ 106 µM)
  IC90: 125 mg/L (≈ 224 µM)
OVCAR-3
  IC50: 1.24 mg/L (≈ 2.22 µM)
  IC70: 3.62 mg/L (≈ 6.47 µM)
  IC90: 10.6 mg/L (≈ 18.9 µM)
[33]
  IC50: 0.009 mg/L (≈ 0.0161 µM)
  IC70: 1.41 mg/L (≈ 2.53 µM)
  IC90: 19.9 mg/L (≈ 35.7 µM)
[34]
  IC50: 1.6 mg/L (≈ 2.87 µM)
  IC70: 4.56 mg/L (≈ 8.16 µM)
  IC90: 35.9 mg/L (≈ 64.3 µM)
[35]
  IC50: < 0.01 mg/L
  IC70: 0.292 mg/L (≈ 0.523 µM)
  IC90: 7.2 mg/L (≈ 12.9 µM)
[36]
  IC50: 3.73 mg/L (≈ 6.67 µM)
  IC70: 25.1 mg/L (≈ 45 µM)
  IC90: 93.6 mg/L (≈ 168 µM)
DU-145 [37]
  Time: 2.3 days
[38]
  IC50: 1.56 mg/L (≈ 2.79 µM)
  IC70: 9.15 mg/L (≈ 16.4 µM)
  IC90: > 100 mg/L
[39]
  IC50: 6.72 mg/L (≈ 12 µM)
  IC70: 20.5 mg/L (≈ 36.8 µM)
  IC90: 86.6 mg/L (≈ 155 µM)
